Measurements as given in article PMC5352298 (Pharmacological research, 2016).
Like-named read-outs stand apart in the source and are kept apart here.

Assays:
[1] = tested on: mice (formalin-induced paw licking); assay: Formalin test; type: in vivo, mouse; settings: for reduction of licking-time AUC vs control, acute phase: acute phase 0–10 min; for reduction of licking-time AUC vs control, inflammatory phase: inflammatory phase 10–40 min; for ID50 (dose reducing the nociceptive response by 50% compared to control), acute phase / ID50 (dose reducing the nociceptive response by 50% compared to control), inflammatory phase: i.p.
[2] = tested on: mice (carrageenan induced paw edema); assay: Carrageenan induced paw edema; type: in vivo, mouse
Method in brief: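 Male CF-1 mice (20–35 g), n=5 per group. Test compound, ibuprofen (100 mg/kg, positive control) or MC vehicle given i.p. 2 h before intraplantar 25 μl λ-carrageenan; an MC/saline group also included. Both paws measured by caliper at baseline and 0.5, 1, 2, 3, 4, 6, 8 and 24 h. % edema = thickness/baseline. Mean ± s.e.m.; Tukey test.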

[3] = tested on: mice (carrageenan induced heat hyperalgesia); assay: Carrageenan test, heat hyperalgesia; type: in vivo, mouse; settings: for paw thickness an hour following administration: carrageenan injected paw
Method in brief: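 Mice acclimated 1 h on a 30°C plate, then 25 μl carrageenan (20 mg/ml in saline) s.c. into left hind plantar paw. Test compound (10–70 mg/kg), VPA (100 mg/kg) or 0.5% MC given i.p. 15 min before testing at 3 h; Sal/MC and Carr/MC controls; blinded. Radiant heat (35% intensity): flinch latency, mean of two readings 5 min apart, ipsilateral minus contralateral.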

[4] = rats, 60 mg/kg, multisol solution, previous study; cited from earlier work
rats with SNL neuropathy [5] = assay: Spinal nerve ligation; type: in vivo; settings: rat
Method in brief: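 Rats with pre-surgery threshold >15 g underwent L5–L6 spinal nerve ligation under ketamine/xylazine. Test compound at 40, 60 or 80 mg/kg i.p., MC vehicle, or MTMCD positive control, given 7, 14 and 21 days post-surgery. Latin-square design; experimenter blinded. Nine von Frey filaments (0.6–26 g); protected = no response to 15 g. TPE = earliest time of highest mean threshold.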

[6] = Pharmacokinetic study in mice; type: in vivo, mouse; settings: 80 mg/kg i.p.
Method in brief: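 Mice dosed 80 mg/kg i.p. (suspension in 0.5% MC), 4 per time point. Aortic blood collected after sacrifice at 0.25, 0.5, 1, 1.5, 2, 2.5 and 4 h. Heparinised plasma (3000g, 10 min) stored at −80°C. Chloroform extraction with N-methyl VCD internal standard, then GC/MS. Non-compartmental analysis: Cmax observed; CL/F = Dose/AUC; V/F = CL/F ÷ terminal slope.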

[7] = tested on: mice (acetic-acid induced abdominal constriction); assay: Acetic acid-induced abdominal constriction; type: in vivo, mouse; settings: for protective index (PI), writhing test: TD50 vs ED50
[8] = Pharmacokinetic study in rats; type: in vivo, rat; settings: 80 mg/kg i.p.
Method in brief: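 Rats given 80 mg/kg i.p. in 0.5% MC, four animals per time point. Cardiac-puncture blood (5 ml) taken at sacrifice at 0.25, 0.5, 1, 1.5, 2 and 4 h. Plasma (3000g, 10 min) held at −80°C, chloroform-extracted with N-methyl VCD internal standard and assayed by GC/MS. Non-compartmental: observed Cmax, CL/F = Dose/AUC, V/F = CL/F divided by terminal slope.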

rat sciatic nerve = assay: Sciatic nerve compound action potential; settings: 40 Hz
[9] = tested on: mice (acetic-acid induced abdominal constriction); settings: cited from earlier work
[10] = tested on: mice (formalin-induced paw licking); settings: same test; cited from earlier work
rats with SNL neuropathy [11] = settings: rat, same paradigm; cited from earlier work
mice = settings: mouse, in vivo, ip; cited from earlier work
[12] = sedation for the first 15 minutes after dosing

In the case of `CCCC(C(N)=O)C(C)CC` (stereo not drawn) [SPD, sec-Butylpropylacetamide], the “potency (effective dose) in the formalin test” value (shortened to “potency (effective dose)”) ([1]; mice) is reported as 70 mg/kg, the “reduction of licking-time AUC vs control, acute phase” value ([1]; mice, 70 mg/kg i.p.) is reported as 55% and the “reduction of licking-time AUC vs control, inflammatory phase” value ([1]; mice, 70 mg/kg i.p.) is reported as 74%. The “ID50 (dose reducing the nociceptive response by 50% compared to control), acute phase” value ([1]; mice) was 39 mg/kg, the “ID50 (dose reducing the nociceptive response by 50% compared to control), inflammatory phase” value ([1]; mice) was 40 mg/kg and the “protective index (PI), formalin test” value ([1]; ratio between ID50 and TD50, TD50 from White et al., 2012) was 2.2. The “percent paw thickness up to 24 hours following carrageenan injection” value ([2]; 70 mg/kg i.p.) was “did not decrease percent paw thickness”, the “heat hyperalgesia, normalized mean withdrawal time vs Carr/MC” value ([3]; 70 mg/kg i.p.) was “statistically different from the Carr/MC group” and the “paw thickness an hour following administration” value [3] was “Neither SPD nor VPA decreased paw thickness”. For the same molecule, the “ED50 in the carrageenan model (heat hyperalgesia)” value ([3]; i.p., at TPE, 95% CI 29.3–110) was 49 mg/kg, the CL/F [4] was 1.9 and the “tactile allodynia compared to control” value (rats with SNL neuropathy [5]; 60 and 80 mg/kg i.p., p<0.05) was “significantly reduced tactile allodynia”. For the same molecule, the “time to peak antiallodynic effect (TPE)” value (rats with SNL neuropathy [5]; i.p.) was 60 min, the “ED50 (antiallodynic, SNL model)” value (rats with SNL neuropathy [5]; i.p., at TPE (60 min), 95% CI of 9–61 mg/kg) was 49 mg/kg and the CL/F [6] was 28.3 mL/min/kg. The “peak plasma concentration (Cmax)” value [6] was 77.2 µg/mL, the volume of distribution [6] was 0.9 L/kg and the signs of toxicity [6, 12] was “not associated with any signs of toxicity except sedation”. The “protective index (PI), writhing test” value [7] was 2.2, the “mean number of writhes” value ([7]; mice, 30, 50 and 70 mg/kg i.p., p<0.001) was “significantly reduced” and the “dose of maximum efficacy in the writhing test” value ([7]; mice, i.p.) was 30 mg/kg. For the same molecule, the “ED50 in the writhing test” value ([7]; mice, i.p., 95% CI 24.3–67 mg/kg (SPD), 18–61mg/kg (VPA)) was 40 mg/kg, the CL/F [8] was 15 mL/min/kg and the “peak plasma concentration (Cmax)” value [8] was 66.2 µg/mL. The volume of distribution [8] was 1.1 L/kg, the signs of toxicity [8, 12] was “not associated with any signs of toxicity except sedation” and the “ratio between last and first CAP (Δf), phasic stimulation” value (rat sciatic nerve; 3mM, baseline 96.5%) was 96%. The “PAR of the first and last CAP normalized to baseline, phasic stimulation” value (rat sciatic nerve; 3mM, baseline 100%) was 90%.

For `CCN(CC)CC(=O)Nc1c(C)cccc1C` [lidocaine, Lidocaine, reference compound], the “PAR of the first CAP normalized to baseline, phasic stimulation” value (rat sciatic nerve; 1mM, baseline 100%) was 22.5% and the “PAR of the last CAP normalized to baseline, phasic stimulation” value (rat sciatic nerve; 1mM, baseline 100%) was 14.7%.

For `CN1C(C(=O)Nc2ccccn2)=C(O)c2ccccc2S1(=O)=O` [piroxicam], the “ED50 in the writhing model” value [9] is listed as 100 mg/kg.

In the case of `CC(=O)Oc1ccccc1C(=O)O` [aspirin], the “ED50 in the writhing model” value [9] is listed as 82 to 228 mg/kg.

In the case of `COc1ccc2c3c1O[C@H]1[C@@H](O)C=C[C@H]4[C@@H](C2)N(C)CC[C@@]341` [codeine], the “potency (effective dose)” value [10] is given as 25 to 50 mg/kg.

For `NCC1(CC(=O)O)CCCCC1` [gabapentin], the “ED50 (antiallodynic, SNL model)” value (rats with SNL neuropathy [11]) is listed as 32 mg/kg.

In the case of `CNC(=O)CC1C(C)(C)C1(C)C` [MTMCD, N-methyl tetramethylcyclopropyl acetamide, reference compound], the “antiallodynic effect vs MC (positive control)” value (rats with SNL neuropathy [5]; 80 mg/kg i.p.) is reported as “antiallodynic effect significantly different than MC”.

In the case of `CC(C)Cc1ccc(C(C)C(=O)O)cc1` (stereo not drawn) [Ibuprofen, reference compound], the “ED50 in the writhing model” value [9] is listed as 33 mg/kg and the “percent paw thickness following carrageenan injection” value ([2]; 100 mg/kg i.p., significant after 4 hours (p<0.05)) is listed as “decreased percent paw thickness”.

For `CCCC(CCC)C(=O)O` [VPA, valproic acid, reference compound], the licking time ([1]; mice, 70 mg/kg i.p.) was “unable to reduce the licking time significantly”, the licking time ([1]; mice, 100 mg/kg i.p.) was “showed reduction in only one of the two phases evaluated” and the “reduction of licking-time AUC vs control, acute phase” value ([1]; mice, 300 mg/kg i.p.) was 46%. The “reduction of licking-time AUC vs control, inflammatory phase” value ([1]; mice, 300 mg/kg i.p.) was 75%, the “ID50 (dose reducing the nociceptive response by 50% compared to control), acute phase” value ([1]; mice) was 136 mg/kg and the “ID50 (dose reducing the nociceptive response by 50% compared to control), inflammatory phase” value ([1]; mice) was 113 mg/kg. For the same molecule, the “ED50 (antiallodynic, SNL model)” value (rats with SNL neuropathy [11]) was 269 mg/kg, the “heat hyperalgesia vs Carr/MC” value ([3]; 100 mg/kg i.p.) was “not able to reduce heat hyperalgesia” and the “paw thickness an hour following administration” value [3] was “Neither SPD nor VPA decreased paw thickness”. The TD50 (mice) was 391 mg/kg, the ED50 ([7]; Mus musculus, ip, read-out: ED50 in the writhing test) was 44 mg/kg and the “protective index (PI), writhing test” value [7] was 8.8. For the same molecule, the number of writhes ([7]; mice, 50 and 100 mg/kg i.p.) was “significantly reduced the number of writhes”.

For `CN1CC[C@]23c4c5ccc(O)c4O[C@H]2[C@@H](O)C=C[C@H]3[C@H]1C5` [morphine], the “potency (effective dose)” value [10] is given as 5 to 10 mg/kg.
